Laboratory results: the RNAGym collection of RNA variant scans (doi:10.1101/gad.245936.114)
This sample holds only a part of the variants without activity.

B1: tRNA (parent)
chain: CUCUCGGUAGCCAAGUUGGUUUAAGGCGCAAGACUUUAAUUUAUCACUACGAAAUCUUGAGAUCGGGCGUUCGACUCGCCCCCGGGAGAUUUUUUCCUCGAGCAA

Variants of: B1
Assay: nonsense suppression (GFP-seq) (ratio to wild type); higher = more function; SUP4oc tRNA, yeast GFP reporter sort-seq
How it was run: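 Yeast carrying genome-integrated SUP4oc tRNA variants from a library with ~3% random mutations were grown in raffinose/galactose medium with 80 mg/L adenine. Each strain also carried a galactose-driven GFP ochre reporter and RFP. Cells were sorted into GFP/RFP bins, and each bin was Illumina-sequenced (phred ≥30). Nonsense suppression (GFPSEQ) is the bin median GFP/RFP, weighted by each variant's estimated cell share per bin, relative to wild-type SUP4oc; variants needed ≥100 reads and ≥30 cells.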

Variant | nonsense suppression
CUCUUGGUAGCGGAGUUGGUUUAAGGCGAAAGACUUUAAUUUAUCACUACGAAAUCUUGAGAUCGGGCGUUCGACUCGCCCCCGGGAGAUUUUUUCCUCGAGCAA | ≤ 0.026
CUCUUGGUAGCCGCGUUGGUUUAAGGCGCAAGACUUUAAUUUAUCACUACGAAAUCUUGAGAUCGGGCGUUCGACUCGCCCCCGGGAGAUUUUUUCCUCGAGCAA | ≤ 0.026
CUCUGGGUAGCCAAGUUGGUUUAAGGCGCAAGACUUUAAUUUAUCACUACGAAAUCGUGAGAUCGGGCGUGCGACUCGCCCCCGGGAGAUUUUUUCCUCGAGCAA | ≤ 0.026
CUCUGGGUAGCCAAGUUGGUUUAAAGCGCAAGACUUUAAUUUAUCACUACGAAAUCUUGAGAUCGGGCGUUCGACUCGCCCCCGGGAGGUUUUUUCCUCGAGCAA | ≤ 0.026
CUCUGGUUAGGCAAGUUGGUUUAAGGCGCAAGACUUUAAUUUAUCACUACGAAAUCUUGAGAUCGGGCGUUCGACUCGCCCCCGGGAGAUUUUUUCCUCGAGCAA | ≤ 0.026
CUCUGGGUAGCCAAGUUGGGUUAAGGCGCAAGACUUUAAUUUAUCACUACGAAAUCUUGAGAUCGGGCGUUCGAGUCGCCCCCGGGAUAUUUUUUCCUCGAGCAA | ≤ 0.026
CUCUUGGUAGCCCAGUUGGUUUAAGGCGCAAGACUUUAAUUUAUCACUACGAAAUCUUGAGAUCGGGCGUUCGACUCGCCCCCGGGAGAUUUUUUCCUCGAGCAA | 0.0679
CUCUGGGUAGCCAAGUUGGUUUAAGGCGCAAGACUUUAAUUUAUCACUACGAAAUCUUGAGAUCGUGCGUCCGACUCGCCCCCGGGAGAUUUUUUCCUCGAGCAA | ≤ 0.026
CUCUUGGUAGACAAGUUGGUGUAAGGCGCAAGACUUUAAUUUAUCACUACGAAAUCUUGAGAUCGGGCGUUCGACUCGCCCCCGGGUGAUUUUUUCCUCGAGCAA | ≤ 0.026
CUCUUGGUAGCCAAGUUGGUUUAAGGCGCAAGACUUUAAUUUAUCACUACGAAAUCUUGAGCUCCGGCGGACGACUCGCCCCCGGGAGAUUUUUUCCUCGAGCAA | ≤ 0.026
CUCUUGGUAGCCAAGUUGGUUUGAGCCGCAAGACUUUAAUUUAUCACUACGAAAUCUUGAGAUCGGGCGUUCGACUCACCCCCGGGAGAUUUUUUCCUCGAGCAA | ≤ 0.026
CUCUAGGUAGCCAAGUUGGUUUAAGGCGCAAGACUUUAAUUUAUCACUACGAAAUCUAGAGAUCGGGCGUUCGACUCCCCCCCGGGAGAUUUUUUCCUCGAGCAA | ≤ 0.026
CUCUGAGUAGCCAAGUUGGUUUAAGGCGCAAGUCGUUAAUUUAUCACUACGAAAUCUUGAGAUCGGGCGCUCGACUCGCCCCCGGGAGAUUUUUUCCUCGAGCAA | ≤ 0.026
CUCUGGGUAGCCAAGUUGGUUUAAGGCGCAAGACUUUAAUUUAUCACUACGAAAUCUUAAGCUCGGGCGUUCGACUCGCCCCCGGGAGAUUUUUUCCUCGAGCAA | ≤ 0.026
CUCUGGGUAGCCAAGUUGGUUUAUGGCGCAAGACUUUAAUUUAUCACUACGAAAUCCUGAGAUCGUGCGUUCGACUCGCCCCCGGGAGAUUUUUUCCUCGAGCAA | ≤ 0.026
CUCUGGGUAGCCAAGAUGGUUCAAGGCGCAAGACUUUAAUUUAUCACUACGAAAUCCUGAGAUCGGGCGUUUGACUCGCCCCCGGGCGAUUUUUUCCUCGAGCAA | ≤ 0.026
CUCUGGGUAGCCUAGUUGUUUUAAGGCGCAAGACGUUAAUUUAUCACUACGAAAUCUUGAGAUCGGGCGUUCGACUCGCCCCCGGGGGAUUUUUUCCUCGAGCAA | ≤ 0.026
CUCUGGGUAGCCGAGUUGGUUUAAGGCGCAAGACUUUAAUUUAUCACUACGAAAUCUUGAGAUCGGGCGUUCGACUCUCCCCCGGGAGAUUUUUUCCUCGAGCAA | ≤ 0.026
CUCUGGGUAGCCAAGUUGGUUUAAGGCGCAAGACUUUAAUUUAUCACUACGAAAUCUUGAGAUCGGGCGUUCGACUCGCCCCCGGGUGAUUUUUUCCUCGAGCAA | ≤ 0.026
CUCUUGGUAGCCAAGUUGGUUUAAGGCGCAGGACUUUAAUUUAUCACUACGAAAUCUUGAGAUCGGGCGUCCGACUCGCCCCCGGGAGAUUUUUUCCUCGAGCAA | ≤ 0.026
CUCUUGGUAGCCAAGUUGGUUUAAGGCGCAAGACUUUAAUUUAUCACUACGAAAUCUUGAGAUCGGGCGUUCGACUCGCCCCCGGGAGAUUUUUUCCUCGAGCAA | 0.096
CUCUUGGUAGCCAAGUUGGUUUAAGGCGCAAGACUUUAAUUUAUCACUACGAAAUCUUGAGAUCGGGUGUUCGACUCGCCCCCGGGAGAUUUUUUCCUCGAGCAA | ≤ 0.026
CUCUGGGUAGCCAAGUUGGUUUAAGGCGCAAGGCUUUAAUUUAUCACUACGAAAUCUUGAGAUCACGCGUUCGACUCGCCCCCGGGAGAUUUUUUCCUCGAGCAA | ≤ 0.026
CUCUGCGUCGCCAAGUUGGUUUAAGGCGCAAGACUUUAAUUUAUCACUACGAAAUCUUGAGAUCGGGCGUUCGACUCGCCCCCGGGAGCUUUUUUCCUCGAGCAA | ≤ 0.026
CUCUAGGUAGCCAAGUUGGUUUAAGGCGCAAGACUUUAAUUUAUCACUACGAAAUCUUGAGAUCGGGCGUUCGACCCGCCCCCGGCAGAUUUUUUCCUCGAGCAA | ≤ 0.026
CUCUUGGUAGCCAGGUUGGUUUAAGGCGCAAGACUUUAAUUUAUCACUACGAAAGCUUGAGAUCGGGCGUUCGACUCGCCCCCGGGAGAUUUUUUCCUCGAGCAA | ≤ 0.026
CUCUAGGCUGCCAAGUUGGUUUAAGGCGCAAGACUUUAAUUUAUCACUACGAAAUCUUGAGAUCGGGCGUUCGACUCGCACCCGGGAGAUUUUUUCCUCGAGCAA | ≤ 0.026

Variant | nonsense suppression
CUCUGGGUAGCGAAGCUGGUUUAAGGCGCAAAACUUUAAUUUAUCACUACGAAAUCUUGAGAUCGGGCGUUCGACUCGCCCCCGGGAGAUUUUUUCCUCGAGCAA | ≤ 0.026
CUCUGGGUAGCCAAGUUGGUUUAAGGCGCAAGACUUUAAUUUAUCACUACGAAACCUUGAGAUCGGGCCUUCGACUCGCCCCCGGUAGAUUUUUUCCUCGAGCAA | ≤ 0.026
CUCUUGGUAGCCAAGUUGGUUUAAGGCGCAAGACUUUAAUUUAUCACUACGAAAUCUUGAGUUCGGGCCUUCGACUCGCCCCCGGGUGAUUUUUUCCUCGAGCAA | ≤ 0.026
CUCUUGGUAGCCAAGUUGGUUUAAGGCGCAAGACUUUAAUUUAUCACUACGAAAUCUUGAGAUCGGGCGUUCGACUCGCCCCCGGGGGAUUUUUUCCUCGAGCAA | 0.0561
CUCUGGGUAGCCAAGUUGGUUUAACGCGCAAGACUUUAAUUUAUCACUACGAAAUCUUGAGAUCGGGCCUUCGACUCGCACCCGGGAGAUUUUUUCCUCGAGCAA | ≤ 0.026
CUCUGGGUAGCAAAGUUGGUUUAAGGCGCAAGACUUUAAUUUAUCACUACGAAAUCUUUAGAUCGGGCGUUCGACUCGCCCCCGGGAGAUUUUUUCCUCGAGCAA | ≤ 0.026
CUCUAGGCAGCCAACUUGGUUUAAGGCGCAAGACUUUAAUUUAUCACUACGAAAUCUUGCGAUCGGGCGUUCGACUCGCCCCCGGGAGAUUUUUUCCUCGAGCAA | ≤ 0.026
CUCUAGGUAGCCAAGUUGGUUUAAGGCGCAAGACUUUAAUUUAUCACUACGAAAUCUUGAGAACGCGCGUUCGACUCGCCCCCGGGAGAUUUUUUCCUCGAGCAA | ≤ 0.026
CUCUGGGUAGCCAAGUUGGUUUAAGGCGCAAGACUUUAAUUUAUCACUACGAAAUCUUGAGAUCGGGCGUUCGACUCUCCCCCGGGAGAUUUUUUCCUCGAGCAA | 0.0283
CUCUUGGUGGCCAAGUUGGUUUAAGGCGCAAGACUUUAAUUUAUCACUACGAAAUCUUGAGAUCGGGCGUUCGACUCGCCCCCGGGAGAUUUUUUCCUCGAGCAA | 0.0324
CUCUGGGUAGCCAAGUUGGUUUAAGGCGCAAGAUUUUAAUUUAUCACUACGAAAUCUUGAGAUCGGGCGUUCGUCUAGCCCCCGGGAGAUUUUUUCCUCGAGCAA | ≤ 0.026
CUCUUGGUAGCCAAGUUGGUUUAAGGCGCAAGACUUUAAUUUAUCACUACGAAAUCUUGCGAUCGGGCGUUCGACUCGCCCCCGGGAGAUUUUUUCCUCGAGCAA | 0.0867
CUCUUGGUAGCCAAGUUGGUUUAAGGCGUAAGAUUUUAAUUUAUCACUACGAAAUCUUGAGAUCGGGCGUUCGACUCGCCCCCGGGCGAUUUUUUCCUCGAGCAA | ≤ 0.026
CUCUGGGUAGCCAAGUUGGUUUAAGGCGCAAGACUUUAAUUUAUCACUACGAAAUCUUGAAAUCGGGCGUUCGACUCGCCCCCGGGAGAUUUUUUCCUCGAGCAA | ≤ 0.026
CUCUGGGUAGCCAAGUUGGUUUAAGGCGCAAGACUUUAAUUUAUCACUACGAAAUCUUGCGAUAGGGCGUUCGACUCGCCCCCGGGAGAUUUUUUCCUCGAGCAA | ≤ 0.026
CUCUGGGUAGCCAAGUUGGUUUAACGCGCAAGACUUUAAUUUAUCACUACGAAAUCUUGAGAUCGGGCCUUCGACUCGCCCCCGGGAGAUUUUUUCCUCGAGCAA | ≤ 0.026
CUCUGGGUAGCCAAGUUGGUUUAAGGCGCAAGACUUUAAUUUAUCACUACGAAAUCUUGAGAUCGGGCGUUCGACUCGCCCCCUGGAGAUUUUUUCCUCGAGCAA | 0.475
CUCUUGGUAGUCAAGUUGGUUUAAGGCGCAAGACUUUAAUUUAUCACUACGAAAUCUUGAGAUCGAGCGUUCGACUCGCCCCCGGGAGAUUUUUUCCUCGAGCAA | ≤ 0.026
CUCUUGGUAGCCAAGUUGGUUUGAGGCGCAAGACUUUAAUUUAUCACUACGAAAUCUUGAGAUCGGGCGUUCGACUCGCCCCCGGGAGAUUUUUUCCUCGAGCAA | 0.0405
CUCUGGGUACCCAAGUUGGUUUAAGGCGCAAGACUUUAAUUUAUCACUACGAAAUCCUGAGAUCGGGCGUUCGACUCGCCCCCGGGAGAUUUUUUCCUCGAGCAA | ≤ 0.026
CUCUGGGUAGCCAAGUUGGUUUAAGGCGCAAGACUUUAAUUUAUCACUACGAAAUCUUGAGAUCGGGCGUUCGGCUCGCCCCCGGGAGAUUUUUUCCUCGAGCAA | ≤ 0.026
CUCUGGGUAGCCAAGUUGGUUUAAGGCGCAAGACUUUAAUUUAUCACUACGAAACCUUGAGAUCGGGCGCUCGACUCGCCCCCGGGAGAUUUUUUCCUCGAGCAA | ≤ 0.026
CUCUAGGUAGCCAAGUUGGUUUAAGGCGCAAGACUUUAAUUUAUCACUACGAAACCUUGAGAUCGGGCGUUCGACUCGCCCCCGGGAGGUUUUUUCCUCGAGCAA | ≤ 0.026
CUCUUGGUAGCCAAGUUGGUUUAAGGCGCUAGACUUUAAUUUAUCACUACGAAAUCUUGAGAUCGGGCGUUCGACUCGCCCCCGGGAGAUUUUUUCCUCGAGCAA | 0.138
CUCUGGGUAGCCAAGUUGGUUUAAGGCGCAAGACUUUAAUUUAUCACUACGAAAUCUUGAGAUCGGGCGUUCGACGCGCCCCCGGGAGAUUUUUUCCUCGAGCAA | ≤ 0.026
CUCUGGGUAGCGAAGUUGGUUUAAGGCGCAAGACUUUAAUUUAUCACUACGAAAUCUUGAGAUCGGGCGUUCGACUCGCCCCCGGGAGAUUUUUUCCUCGAGCAA | 0.174
CUCUAGGUAGCCAAGGUGGUUUAAGGCGCAAGACUUUAAUUUAUCACUACGAAAUCUUGAGAUCGGGCGUUCGACUCGCCCCCGGGAUAUUUUUUCCUCGAGCAA | ≤ 0.026
